In ChEMBL document CHEMBL1139880, “Potent and selective agonists of human melanocortin receptor 5: cyclic analogues of alpha-melanocyte-stimulating hormone” (J Med Chem, 2007):
pEC50, pIC50: −log10 of the molar value. Starred links: 1 amine or outer side, 2 acyl side, 3 side chain; linkers in the order of their positions; H or OH if unused. Positions of bridges follow the written chain, without caps; N, C: chain ends. Non-standard residues stand in square brackets, D forms with d. Residues, ends and D or L forms follow the SMILES beside them. ξ: configuration not given here. X7 = O=C([C@H](Cc1ccc(Cc2ccccc2)cc1)N[*:1])[*:2]; X4 = O=C([C@H](CC1CCC(C2CCCCC2)CC1)N[*:1])[*:2]; Oic(3aξ,7aξ) = O=C(O)[C@@H]1CC2CCCCC2N1; X3 = O=C([C@H]1CC2CCCCC2N1[*:1])[*:2]; Pip = O=C(O)[C@@H]1CCCCN1; Nle = CCCC[C@H](N)C(=O)O

How the values were obtained:
[1] = biological target: T1, Melanocortin receptor 3 (Homo sapiens, UniProt P41968); assay: Displacement of [125I]NDPalphaMSH from human cloned MC3R expressed in CHO cells; assay type: cell-based
[2] = biological target: T1, Melanocortin receptor 3; assay: Agonist activity at human MC3R expressed in CHO cells assessed as cAMP accumulation; assay type: functional, cell-based
Outline: (§1)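 Dissociated CHO cells were spun 5 min and resuspended in Earle's balanced salt solution with 10 mM HEPES pH 7.5, 5 mM MgCl2, 1 mM glutamine and 1 mg/mL BSA. They were incubated 40 min at room temperature with compound (0.003–5000 nM) plus 0.6 mM IBMX, then lysed with 0.1 M HCl. cAMP was measured by Flashplate cAMP assay.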

[3] = biological target: T2, Melanocortin receptor 4 (Homo sapiens, UniProt P32245); assay: Displacement of [125I]NDPalphaMSH from human cloned MC4R expressed in CHO cells; assay type: cell-based
[4] = biological target: T3, Melanocortin receptor 5 (Homo sapiens, UniProt P33032); assay: Agonist activity at human MC5R expressed in CHO cells assessed as cAMP accumulation; assay type: functional, cell-based
[5] = biological target: T4, Melanocyte-stimulating hormone receptor (Homo sapiens, UniProt Q01726); assay: Displacement of [125I]NDPalphaMSH from human cloned melanocortin receptor 1b expressed in CHO cells; assay type: cell-based
Target sequence in this assay (Q01726 whole entry): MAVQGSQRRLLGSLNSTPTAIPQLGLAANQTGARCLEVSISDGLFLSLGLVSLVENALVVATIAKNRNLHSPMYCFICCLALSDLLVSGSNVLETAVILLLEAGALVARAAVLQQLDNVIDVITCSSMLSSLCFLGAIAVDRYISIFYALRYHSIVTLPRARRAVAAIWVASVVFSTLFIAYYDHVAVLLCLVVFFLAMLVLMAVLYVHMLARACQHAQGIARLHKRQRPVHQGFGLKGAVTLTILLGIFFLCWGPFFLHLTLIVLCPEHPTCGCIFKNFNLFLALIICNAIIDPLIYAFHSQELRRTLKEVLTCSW

[6] = biological target: T4, Melanocyte-stimulating hormone receptor; assay: Agonist activity at human melanocortin receptor 1b expressed in CHO cells assessed as cAMP accumulation; assay type: functional, cell-based; outline: as §1
Target sequence in this assay (Q01726 whole entry): as above

[7] = biological target: T3, Melanocortin receptor 5; assay: Displacement of [125I]NDPalphaMSH from human cloned MC5R expressed in CHO cells; assay type: cell-based
[8] = biological target: Melanocortin receptor (M4 and M5) (Homo sapiens) (UniProt P32245+P33032); assay: Selectivity for human cloned MC5R over human cloned MC4R; assay type: protein assay
[9] = species: Homo sapiens; assay: Selectivity for human cloned MC5R over human cloned MC1bR
[10] = species: Homo sapiens; assay: Selectivity for human cloned MC5R over human cloned MC3R
[11] = biological target: T2, Melanocortin receptor 4; assay: Agonist activity at human MC4R expressed in CHO cells assessed as cAMP accumulation at 10 uM relative to [125I]NDPalphaMSH; assay type: functional, cell-based; conditions: filed as partial agonist
[12] = biological target: T1, Melanocortin receptor 3; assay: Agonist activity at human MC3R expressed in CHO cells assessed as cAMP accumulation at […] relative to [125I]NDPalphaMSH; assay type: functional, cell-based
[13] = biological target: T1, Melanocortin receptor 3; assay: Agonist activity at human MC3R expressed in CHO cells assessed as cAMP accumulation at 2 uM relative to [125I]NDPalphaMSH; assay type: functional, cell-based
[14] = biological target: T2, Melanocortin receptor 4; assay: Agonist activity at human MC4R expressed in CHO cells assessed as cAMP accumulation at 1 uM relative to [125I]NDPalphaMSH; assay type: functional, cell-based
[15] = biological target: T1, Melanocortin receptor 3; assay: Agonist activity at human MC3R expressed in CHO cells assessed as cAMP accumulation at 1 uM relative to [125I]NDPalphaMSH; assay type: functional, cell-based
[16] = biological target: T4, Melanocyte-stimulating hormone receptor; assay: Agonist activity at human melanocortin receptor 1b expressed in CHO cells assessed as cAMP accumulation relative to [125I]NDPalphaMSH; assay type: functional, cell-based
Target sequence in this assay (Q01726 whole entry, looked up): as the sequence (Q01726 whole entry) above

[17] = biological target: T4, Melanocyte-stimulating hormone receptor; assay: Agonist activity at human melanocortin receptor 1b expressed in CHO cells assessed as cAMP accumulation at 1 uM relative to [125I]NDPalphaMSH; assay type: functional, cell-based
Target sequence in this assay (Q01726 whole entry, looked up): as the sequence (Q01726 whole entry) above

[18] = biological target: T2, Melanocortin receptor 4; assay: Inhibition of human cloned MC4R expressed in CHO cells at 2 uM relative to [125I]NDPalphaMSH; assay type: cell-based

T2 sequence (P32245 whole entry): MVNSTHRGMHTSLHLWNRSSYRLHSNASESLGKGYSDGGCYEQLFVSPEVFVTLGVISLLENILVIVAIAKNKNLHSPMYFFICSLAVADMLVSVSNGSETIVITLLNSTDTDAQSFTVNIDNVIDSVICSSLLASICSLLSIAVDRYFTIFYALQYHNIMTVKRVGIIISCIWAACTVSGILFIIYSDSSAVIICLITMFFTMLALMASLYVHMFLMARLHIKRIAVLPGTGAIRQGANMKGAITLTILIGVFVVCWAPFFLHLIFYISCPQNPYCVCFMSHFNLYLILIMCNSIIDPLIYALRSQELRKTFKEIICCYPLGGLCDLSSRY
T1 sequence (P41968 whole entry): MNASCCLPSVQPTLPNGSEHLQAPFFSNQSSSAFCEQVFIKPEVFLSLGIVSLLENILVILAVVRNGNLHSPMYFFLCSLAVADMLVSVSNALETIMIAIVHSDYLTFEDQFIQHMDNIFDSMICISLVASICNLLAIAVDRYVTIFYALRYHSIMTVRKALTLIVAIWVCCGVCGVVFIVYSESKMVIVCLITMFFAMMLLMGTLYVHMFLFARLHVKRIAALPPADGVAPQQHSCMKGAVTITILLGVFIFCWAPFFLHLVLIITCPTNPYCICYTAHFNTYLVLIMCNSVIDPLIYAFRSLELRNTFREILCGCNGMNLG
T3 sequence (P33032 whole entry): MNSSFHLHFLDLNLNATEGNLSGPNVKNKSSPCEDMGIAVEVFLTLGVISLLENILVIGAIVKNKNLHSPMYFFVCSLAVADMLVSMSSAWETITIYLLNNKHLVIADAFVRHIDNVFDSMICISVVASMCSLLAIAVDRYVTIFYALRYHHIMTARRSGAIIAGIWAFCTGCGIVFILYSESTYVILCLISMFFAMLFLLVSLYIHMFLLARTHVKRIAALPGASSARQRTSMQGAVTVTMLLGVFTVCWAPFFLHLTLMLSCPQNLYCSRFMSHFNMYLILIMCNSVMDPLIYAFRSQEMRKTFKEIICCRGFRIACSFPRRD
Melanocortin receptor (M4 and M5) (Homo sapiens), sequence (P32245 whole entry, looked up): as the sequence (P32245 whole entry) above
Melanocortin receptor (M4 and M5) (Homo sapiens), sequence (P33032 whole entry, looked up): as the sequence (P33032 whole entry) above

Row | Structure (SMILES) | pIC50 [1] | IC50 [3] | EC50 [4] | IC50 [5] | EC50 [6] | IC50 [7] | Ratio IC50 [9] | Activity [15] [%] | IC50 [1] | further results
1 | CCCC[C@H](NC(C)=O)C(=O)N[C@H]1CC(=O)NCCCC[C@@H](C(N)=O)NC(=O)[C@H](Cc2c[nH]c3ccccc23)NC(=O)[C@@H]2CCCN2C(=O)[C@@H](Cc2ccc(Cl)cc2)NC(=O)[C@H](Cc2c[nH]cn2)NC1=O | < 4.70 | 4500 nM (antagonist) | 82 nM (agonist) | 560 nM (antagonist) | 63 nM (agonist) | 1300 nM (antagonist) | – | – | – | pEC50 [2]: < 5.30
2 | CCCC[C@H](NC(C)=O)C(=O)N[C@H]1CC(=O)NCCCC[C@@H](C(N)=O)NC(=O)[C@H](Cc2c[nH]c3ccccc23)NC(=O)[C@@H]2CCCN2C(=O)[C@H](Cc2ccc(-c3ccccc3)cc2)NC(=O)[C@@H]2CCCN2C1=O | – | – | – | – | – | – | 720 | – | – | Ratio IC50 [8]: 340; Ratio IC50 [10]: 217; Activity [11]: 40%; Activity [12]: 2%
3 | CCCC[C@H](NC(C)=O)C(=O)N[C@H]1CC(=O)NCCCC[C@@H](C(N)=O)NC(=O)[C@H](Cc2c[nH]c3ccccc23)NC(=O)[C@@H]2CCCN2C(=O)[C@@H](Cc2ccc(-c3ccccc3)cc2)NC(=O)[C@H](Cc2c[nH]cn2)NC1=O | 5.82 | 1200 nM (antagonist) | 2.5 nM (agonist) | 45 nM (antagonist) | 5.3 nM (agonist) | 4.1 nM (antagonist) | – | – | – | EC50 [2]: 1400 nM (agonist)
4 | CCCC[C@H](NC(C)=O)C(=O)N[C@H]1CC(=O)NCCCC[C@@H](C(N)=O)NC(=O)[C@H](Cc2c[nH]c3ccccc23)NC(=O)[C@@H]2CCCCN2C(=O)[C@H](Cc2ccc(-c3ccccc3)cc2)NC(=O)[C@@H]2CCCN2C1=O | – | – | – | – | – | – | 430 | – | – | Ratio IC50 [8]: 1060; Ratio IC50 [10]: 1800; Activity [13]: 8%; Activity [14]: 9%
5 | CCCC[C@H](NC(C)=O)C(=O)N[C@H]1CC(=O)NCCCC[C@@H](C(N)=O)NC(=O)[C@H](Cc2c[nH]c3ccccc23)NC(=O)[C@@H]2CCCCN2C(=O)[C@H](Cc2ccc(-c3ccccc3)cc2)NC(=O)[C@H](C2CCCCC2)NC1=O | – | – | – | – | – | – | – | 1 | – | Activity ([14]; filed as partial agonist): 43%
6 | CCCC[C@H](NC(C)=O)C(=O)N[C@H]1CC(=O)NCCCC[C@@H](C(N)=O)NC(=O)[C@H](Cc2c[nH]c3ccccc23)NC(=O)[C@@H]2CCCCN2C(=O)[C@@H](Cc2ccc(-c3ccccc3)cc2)NC(=O)[C@@H]2CCCN2C1=O | – | 160 nM (antagonist) | 0.031 nM (agonist) | 65 nM (antagonist) | 28 nM (agonist) | 0.15 nM (antagonist) | – | – | 270 nM (antagonist) | –
7 | CCCC[C@H](NC(C)=O)C(=O)N[C@H]1CC(=O)NCCCC[C@@H](C(N)=O)NC(=O)[C@H](Cc2c[nH]c3ccccc23)NC(=O)[C@@H]2CCCCN2C(=O)[C@@H](Cc2ccc(-c3ccccc3)cc2)NC(=O)[C@H](C(C)C)NC1=O | < 5.00 | 4700 nM (antagonist) | 0.23 nM (agonist) | 4900 nM (antagonist) | 330 nM (agonist) | 7.3 nM (antagonist) | – | – | – | –
8 | CCCC[C@H](NC(C)=O)C(=O)N[C@H]1CC(=O)NCCCC[C@@H](C(N)=O)NC(=O)[C@H](Cc2c[nH]c3ccccc23)NC(=O)[C@@H]2CCCCN2C(=O)[C@H](Cc2ccc(-c3ccccc3)cc2)NC(=O)[C@H](C(C)C)NC1=O | – | – | – | – | – | – | 670 | 3 | – | Activity [16]: 33%; Activity ([14]; filed as agonist): 77%
9 | CCCC[C@H](NC(C)=O)C(=O)N[C@H]1CC(=O)NCCCC[C@@H](C(N)=O)NC(=O)[C@H](Cc2c[nH]c3ccccc23)NC(=O)[C@@H]2CCCCN2C(=O)[C@H](Cc2ccc(Cc3ccccc3)cc2)NC(=O)[C@@H]2CC3CCCCC3N2C1=O (stereo partly drawn) (Ac-[Nle]D[Oic(3aξ,7aξ)][X7][Pip]WK-NH2; lactam 2-7) | – | – | – | – | – | – | – | 2 | – | Activity [17]: 3%
10 | CCCC[C@H](NC(C)=O)C(=O)N[C@H]1CC(=O)NCCCC[C@@H](C(N)=O)NC(=O)[C@H](Cc2c[nH]c3ccccc23)NC(=O)[C@@H]2CCCCN2C(=O)[C@H](CC2CCC(C3CCCCC3)CC2)NC(=O)[C@H]2CC3CCCCC3N2C1=O (stereo partly drawn) (Ac-[Nle]D[X3][X4][Pip]WK-NH2; lactam 2-7) | – | – | – | – | – | – | 1.8 | – | – | pIC50 ([1]; cho): < 6.00; inhibition [18]: 25%; Activity [17]: 13%; pEC50 ([2]; cho): < 6.30; pEC50 ([4]; cho): < 6.30; IC50 ([5]; cho): 1300 nM (antagonist); Activity ([14]; filed as partial agonist): 39%; IC50 ([7]; cho): 700 nM (antagonist)
